Experiment [1] concerns the target RAF proto-oncogene serine/threonine-protein kinase (Homo sapiens) (UniProt P04049). Nature of the experiment: Binding affinity to human RAF1 at 500 nM by cell-based competition binding assay relative to control in presence of DTT.
In experiment [2] the target is T1, Testis-specific serine/threonine-protein kinase 1 (Homo sapiens) (UniProt Q9BXA7).
T1 sequence (whole entry): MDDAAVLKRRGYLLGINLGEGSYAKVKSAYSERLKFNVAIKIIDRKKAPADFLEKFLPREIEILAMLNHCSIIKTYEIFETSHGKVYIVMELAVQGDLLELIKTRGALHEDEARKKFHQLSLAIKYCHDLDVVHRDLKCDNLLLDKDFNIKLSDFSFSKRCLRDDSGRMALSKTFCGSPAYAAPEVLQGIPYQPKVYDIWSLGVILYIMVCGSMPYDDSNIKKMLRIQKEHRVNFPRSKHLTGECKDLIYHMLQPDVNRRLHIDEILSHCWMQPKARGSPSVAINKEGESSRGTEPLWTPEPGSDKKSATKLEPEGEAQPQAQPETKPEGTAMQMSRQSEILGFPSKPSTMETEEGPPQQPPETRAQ
Nature of the experiment: Binding affinity to human TSSK1 at 500 nM by cell-based competition binding assay relative to control in presence of DTT.

The target in experiment [3] is Serine/threonine-protein kinase pim-1 (Homo sapiens) (UniProt P11309). Nature of the experiment: Ratio of compound to staurosporine binding affinity to human PIM1 in presence of DTT.
Sequence of Serine/threonine-protein kinase pim-1 (Homo sapiens) (P11309 whole entry, looked up): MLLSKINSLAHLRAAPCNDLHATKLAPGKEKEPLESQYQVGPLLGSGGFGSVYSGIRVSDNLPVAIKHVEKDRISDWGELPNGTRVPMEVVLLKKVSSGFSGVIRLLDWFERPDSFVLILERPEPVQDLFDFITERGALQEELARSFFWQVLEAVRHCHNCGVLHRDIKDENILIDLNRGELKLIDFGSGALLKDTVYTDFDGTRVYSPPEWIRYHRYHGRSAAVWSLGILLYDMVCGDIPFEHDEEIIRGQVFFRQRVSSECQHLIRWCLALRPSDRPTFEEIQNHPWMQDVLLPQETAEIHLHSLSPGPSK
Experiment [4] addresses T2, Tyrosine-protein kinase ZAP-70 (Homo sapiens) (UniProt P43403).
T2 sequence (whole entry): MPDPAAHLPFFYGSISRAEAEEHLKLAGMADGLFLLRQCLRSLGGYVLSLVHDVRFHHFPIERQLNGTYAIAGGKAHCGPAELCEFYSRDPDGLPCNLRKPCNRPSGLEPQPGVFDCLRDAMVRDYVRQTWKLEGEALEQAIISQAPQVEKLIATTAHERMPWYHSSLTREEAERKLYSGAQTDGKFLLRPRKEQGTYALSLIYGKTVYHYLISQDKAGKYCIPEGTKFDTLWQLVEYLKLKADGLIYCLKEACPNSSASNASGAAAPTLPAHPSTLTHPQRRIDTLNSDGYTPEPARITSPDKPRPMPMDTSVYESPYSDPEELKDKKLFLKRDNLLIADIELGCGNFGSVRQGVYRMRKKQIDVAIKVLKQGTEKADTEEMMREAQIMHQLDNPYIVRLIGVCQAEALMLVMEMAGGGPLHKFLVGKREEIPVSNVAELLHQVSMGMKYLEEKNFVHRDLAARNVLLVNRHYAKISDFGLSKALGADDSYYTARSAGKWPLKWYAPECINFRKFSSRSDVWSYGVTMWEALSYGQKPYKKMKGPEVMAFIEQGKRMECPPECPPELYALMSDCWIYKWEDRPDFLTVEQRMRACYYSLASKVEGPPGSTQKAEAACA
Kind of experiment: Ratio of staurosporine to compound binding affinity to human ZAP70 in presence of DTT.

Experiment [5] deals with Glycogen synthase kinase-3 beta (Homo sapiens) (UniProt P49841). Nature of the experiment: Binding affinity to human GSK3-beta at 200 nM by cell-based competition binding assay relative to control in presence of DTT. The gist of the method: (§1)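 Commercial (Ambit) competitive kinase-binding panel of 90 kinases measured the binding profile. Run under reducing conditions of 7.5 mM DTT. Binding is expressed relative to control.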
Sequence of Glycogen synthase kinase-3 beta (Homo sapiens) (P49841 whole entry, looked up): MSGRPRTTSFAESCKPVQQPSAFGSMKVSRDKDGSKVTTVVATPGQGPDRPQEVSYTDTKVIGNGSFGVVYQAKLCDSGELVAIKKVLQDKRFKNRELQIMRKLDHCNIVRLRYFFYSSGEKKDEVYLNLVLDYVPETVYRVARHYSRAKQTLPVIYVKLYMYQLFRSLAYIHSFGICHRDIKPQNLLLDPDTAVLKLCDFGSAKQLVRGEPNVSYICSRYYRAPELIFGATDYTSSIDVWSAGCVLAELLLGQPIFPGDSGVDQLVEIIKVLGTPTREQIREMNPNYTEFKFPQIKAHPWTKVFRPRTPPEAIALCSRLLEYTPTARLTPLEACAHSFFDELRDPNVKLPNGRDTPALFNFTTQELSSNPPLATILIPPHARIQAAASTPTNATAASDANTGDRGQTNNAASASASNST

Experiment [6] addresses Serine/threonine-protein kinase PAK 4 (Homo sapiens) (UniProt O96013). Nature of the experiment: Binding affinity to human PAK4 at 200 nM by cell-based competition binding assay relative to control in presence of DTT.
Experiment [7] deals with Phosphatidylinositol 4-phosphate 3-kinase C2 domain-containing subunit beta (Homo sapiens) (UniProt O00750). Nature of the experiment: Binding affinity to human PIK3C2beta at 200 nM by cell-based competition binding assay relative to control in presence of DTT.
In experiment [8] the test system is Tyrosine-protein kinase ABL1 (Homo sapiens), P00519 [E255K]. Nature of the experiment: Binding affinity to human ABL1 E255K mutant at 200 nM by cell-based competition binding assay relative to control in presence of DTT. The gist of the method:
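Kinase binding profiling ran on a commercial (Ambit) competitive binding screen against a panel of 90 kinases. The screen used reducing conditions with 7.5 mM DTT. To withstand the DTT, the bivalent ligand was tested as its amide isostere, with the disulfide replaced. A staurosporine derivative carrying a 3 β-alanine linker was run as the reference compound.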

The target of experiment [9] is T3, Aurora kinase A (Homo sapiens) (UniProt O14965).
T3 sequence (whole entry): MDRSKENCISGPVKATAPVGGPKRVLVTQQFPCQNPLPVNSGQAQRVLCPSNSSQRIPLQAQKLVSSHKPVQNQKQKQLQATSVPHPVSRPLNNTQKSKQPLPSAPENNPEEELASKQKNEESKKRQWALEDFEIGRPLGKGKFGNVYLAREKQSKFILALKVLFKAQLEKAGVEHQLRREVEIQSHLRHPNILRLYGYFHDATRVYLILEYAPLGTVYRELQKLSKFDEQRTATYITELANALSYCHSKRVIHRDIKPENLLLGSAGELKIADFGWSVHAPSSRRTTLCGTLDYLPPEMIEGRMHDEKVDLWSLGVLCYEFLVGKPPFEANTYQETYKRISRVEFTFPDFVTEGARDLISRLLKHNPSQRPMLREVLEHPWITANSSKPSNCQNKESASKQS
Kind of experiment: Binding affinity to human aurora kinase A at 200 nM by cell-based competition binding assay relative to control in presence of DTT.

Experiment [10] addresses T4, Serine/threonine-protein kinase Chk1 (Homo sapiens) (UniProt O14757).
T4 sequence (whole entry): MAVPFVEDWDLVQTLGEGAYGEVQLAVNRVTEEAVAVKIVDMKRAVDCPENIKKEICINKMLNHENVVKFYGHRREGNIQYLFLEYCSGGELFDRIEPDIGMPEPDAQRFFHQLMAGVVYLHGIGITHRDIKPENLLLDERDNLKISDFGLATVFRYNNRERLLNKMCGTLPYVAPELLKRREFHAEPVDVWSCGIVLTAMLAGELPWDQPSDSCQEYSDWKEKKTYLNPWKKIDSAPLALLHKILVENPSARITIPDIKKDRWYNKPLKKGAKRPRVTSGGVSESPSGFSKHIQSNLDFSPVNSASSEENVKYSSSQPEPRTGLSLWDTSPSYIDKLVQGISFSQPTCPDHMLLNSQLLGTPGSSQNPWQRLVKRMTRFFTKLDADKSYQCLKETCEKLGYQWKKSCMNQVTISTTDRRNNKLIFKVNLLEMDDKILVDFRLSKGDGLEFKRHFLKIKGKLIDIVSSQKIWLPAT
Nature of the experiment: Binding affinity to human CHEK1 at 200 nM by cell-based competition binding assay relative to control in presence of DTT. The essentials: as §1

The target in experiment [11] is Serine/threonine-protein kinase 32C (Homo sapiens) (UniProt Q86UX6). Nature of the experiment: Binding affinity to human YANK3 at 200 nM by cell-based competition binding assay relative to control in presence of DTT.
Sequence of Serine/threonine-protein kinase 32C (Homo sapiens) (Q86UX6 whole entry, canonical isoform): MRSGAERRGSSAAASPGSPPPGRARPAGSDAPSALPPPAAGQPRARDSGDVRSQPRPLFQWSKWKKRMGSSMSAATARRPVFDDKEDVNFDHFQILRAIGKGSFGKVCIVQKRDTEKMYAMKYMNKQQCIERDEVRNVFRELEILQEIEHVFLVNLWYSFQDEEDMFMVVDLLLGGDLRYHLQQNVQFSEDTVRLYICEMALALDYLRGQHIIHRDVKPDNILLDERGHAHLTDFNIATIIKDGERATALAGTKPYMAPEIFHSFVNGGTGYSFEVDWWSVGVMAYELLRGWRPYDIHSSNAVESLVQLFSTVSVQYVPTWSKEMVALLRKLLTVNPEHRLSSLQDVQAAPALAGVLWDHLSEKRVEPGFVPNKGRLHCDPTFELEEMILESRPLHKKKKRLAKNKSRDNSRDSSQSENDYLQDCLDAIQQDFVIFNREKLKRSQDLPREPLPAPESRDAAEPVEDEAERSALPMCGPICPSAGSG
Experiment [12] has as its target Phosphatidylinositol 4,5-bisphosphate 3-kinase catalytic subunit gamma isoform (Homo sapiens) (UniProt P48736). Nature of the experiment: Binding affinity to human PIK3Cgamma at 50 nM by cell-based competition binding assay relative to control in presence of DTT.

Experimental findings from ChEMBL document CHEMBL1152541, “Staurosporine tethered peptide ligands that target cAMP-dependent protein kinase (PKA): optimization and selectivity profiling” (Bioorg Med Chem, 2009) are described below.

Each structure is given as a SMILES string. *1 amine or outer side, *2 acyl side, *3 side chain or, on linkers, in order; H or OH if unused. Where a SMILES comes first, the peptide text is derived from it. Bridges are numbered along the chain shown (N, C = ends). [ ]: non-standard residue; d: D form. The star is where a group is joined. Staurosporine = CO[C@@H]1[C@H](N(C)*)C[C@H]2O[C@]1(C)n1c3ccccc3c3c4c(c5c6ccccc6n2c5c31)C(=O)NC4; Suc = O=C(CCC(=O)[*:2])[*:1]; Dap = NC[C@H](N)C(=O)O; βAla = NCCC(=O)O

Sequence of RAF proto-oncogene serine/threonine-protein kinase (Homo sapiens) (P04049 whole entry): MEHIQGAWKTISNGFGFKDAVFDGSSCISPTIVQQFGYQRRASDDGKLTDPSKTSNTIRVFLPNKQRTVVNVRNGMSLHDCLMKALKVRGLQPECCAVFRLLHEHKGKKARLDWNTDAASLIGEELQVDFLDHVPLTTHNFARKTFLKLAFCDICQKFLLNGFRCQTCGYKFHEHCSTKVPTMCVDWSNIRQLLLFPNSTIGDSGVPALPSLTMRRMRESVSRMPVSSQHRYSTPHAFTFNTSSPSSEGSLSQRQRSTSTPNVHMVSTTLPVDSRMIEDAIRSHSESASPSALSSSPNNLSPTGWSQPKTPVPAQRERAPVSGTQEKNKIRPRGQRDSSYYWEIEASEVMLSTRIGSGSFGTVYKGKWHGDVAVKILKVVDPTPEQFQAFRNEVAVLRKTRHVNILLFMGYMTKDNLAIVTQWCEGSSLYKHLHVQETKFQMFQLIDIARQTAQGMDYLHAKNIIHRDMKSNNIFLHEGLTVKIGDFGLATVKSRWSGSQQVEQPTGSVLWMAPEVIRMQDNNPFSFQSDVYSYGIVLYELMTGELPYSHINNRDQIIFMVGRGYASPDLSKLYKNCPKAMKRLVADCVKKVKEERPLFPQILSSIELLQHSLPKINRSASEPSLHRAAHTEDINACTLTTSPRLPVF
Sequence of Tyrosine-protein kinase ABL1 (Homo sapiens), P00519 [E255K] (P00519 whole entry E255K): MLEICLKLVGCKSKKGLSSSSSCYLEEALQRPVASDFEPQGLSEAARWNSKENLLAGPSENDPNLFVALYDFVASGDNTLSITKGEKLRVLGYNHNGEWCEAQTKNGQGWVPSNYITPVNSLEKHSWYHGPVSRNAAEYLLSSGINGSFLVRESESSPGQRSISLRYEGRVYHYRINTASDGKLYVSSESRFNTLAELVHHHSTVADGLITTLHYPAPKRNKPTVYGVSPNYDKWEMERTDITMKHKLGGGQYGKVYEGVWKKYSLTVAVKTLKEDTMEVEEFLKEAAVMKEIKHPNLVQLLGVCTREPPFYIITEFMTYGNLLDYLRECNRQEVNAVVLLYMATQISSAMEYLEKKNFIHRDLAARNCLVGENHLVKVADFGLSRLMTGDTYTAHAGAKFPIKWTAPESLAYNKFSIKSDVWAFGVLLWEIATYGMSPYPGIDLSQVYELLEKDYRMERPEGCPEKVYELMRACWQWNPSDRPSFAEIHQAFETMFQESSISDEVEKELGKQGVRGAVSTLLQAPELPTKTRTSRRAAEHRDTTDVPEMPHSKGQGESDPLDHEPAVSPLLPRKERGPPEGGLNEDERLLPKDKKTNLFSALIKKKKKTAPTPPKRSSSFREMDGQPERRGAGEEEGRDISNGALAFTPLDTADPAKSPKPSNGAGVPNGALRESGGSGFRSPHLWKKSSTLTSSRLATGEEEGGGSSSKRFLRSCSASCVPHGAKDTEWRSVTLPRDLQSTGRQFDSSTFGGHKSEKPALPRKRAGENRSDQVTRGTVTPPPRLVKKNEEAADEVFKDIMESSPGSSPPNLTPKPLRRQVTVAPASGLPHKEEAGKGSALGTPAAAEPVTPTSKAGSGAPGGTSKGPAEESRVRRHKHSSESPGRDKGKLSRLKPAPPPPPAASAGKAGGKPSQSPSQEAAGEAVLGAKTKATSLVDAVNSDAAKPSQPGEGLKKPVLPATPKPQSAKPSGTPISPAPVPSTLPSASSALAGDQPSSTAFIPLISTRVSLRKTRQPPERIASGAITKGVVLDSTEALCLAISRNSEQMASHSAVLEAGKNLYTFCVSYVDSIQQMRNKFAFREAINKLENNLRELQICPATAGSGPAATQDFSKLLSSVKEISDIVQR
Sequence of Phosphatidylinositol 4,5-bisphosphate 3-kinase catalytic subunit gamma isoform (Homo sapiens) (P48736 whole entry, looked up, canonical isoform): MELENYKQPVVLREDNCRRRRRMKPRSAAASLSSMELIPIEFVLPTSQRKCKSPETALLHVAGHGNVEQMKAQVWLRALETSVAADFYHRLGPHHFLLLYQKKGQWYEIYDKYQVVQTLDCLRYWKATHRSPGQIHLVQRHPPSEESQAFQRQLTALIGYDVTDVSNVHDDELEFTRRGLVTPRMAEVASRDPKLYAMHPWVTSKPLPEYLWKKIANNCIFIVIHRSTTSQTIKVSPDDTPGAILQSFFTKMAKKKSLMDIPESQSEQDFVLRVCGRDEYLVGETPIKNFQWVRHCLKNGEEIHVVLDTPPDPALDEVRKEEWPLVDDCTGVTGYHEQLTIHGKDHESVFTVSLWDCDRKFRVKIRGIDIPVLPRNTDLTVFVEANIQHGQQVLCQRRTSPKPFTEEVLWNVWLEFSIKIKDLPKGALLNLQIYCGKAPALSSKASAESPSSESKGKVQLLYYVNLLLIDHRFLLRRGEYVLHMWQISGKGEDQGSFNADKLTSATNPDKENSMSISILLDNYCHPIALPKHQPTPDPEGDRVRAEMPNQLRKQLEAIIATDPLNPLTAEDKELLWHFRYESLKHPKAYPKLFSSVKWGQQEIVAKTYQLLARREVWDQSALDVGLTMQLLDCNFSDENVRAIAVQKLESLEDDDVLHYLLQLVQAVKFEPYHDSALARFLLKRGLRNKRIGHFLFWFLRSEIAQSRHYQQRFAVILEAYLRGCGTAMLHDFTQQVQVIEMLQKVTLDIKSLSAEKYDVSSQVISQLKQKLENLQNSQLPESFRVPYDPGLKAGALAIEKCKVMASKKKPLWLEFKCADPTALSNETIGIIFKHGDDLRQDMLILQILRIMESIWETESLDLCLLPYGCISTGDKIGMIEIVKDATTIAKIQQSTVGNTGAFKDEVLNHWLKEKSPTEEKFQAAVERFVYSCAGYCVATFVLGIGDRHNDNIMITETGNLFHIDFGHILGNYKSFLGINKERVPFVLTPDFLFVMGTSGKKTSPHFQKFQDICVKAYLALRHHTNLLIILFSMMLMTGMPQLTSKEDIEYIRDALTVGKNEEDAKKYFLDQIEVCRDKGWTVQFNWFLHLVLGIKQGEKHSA
Sequence of Serine/threonine-protein kinase PAK 4 (Homo sapiens) (O96013 whole entry, looked up, the tested form may be a part): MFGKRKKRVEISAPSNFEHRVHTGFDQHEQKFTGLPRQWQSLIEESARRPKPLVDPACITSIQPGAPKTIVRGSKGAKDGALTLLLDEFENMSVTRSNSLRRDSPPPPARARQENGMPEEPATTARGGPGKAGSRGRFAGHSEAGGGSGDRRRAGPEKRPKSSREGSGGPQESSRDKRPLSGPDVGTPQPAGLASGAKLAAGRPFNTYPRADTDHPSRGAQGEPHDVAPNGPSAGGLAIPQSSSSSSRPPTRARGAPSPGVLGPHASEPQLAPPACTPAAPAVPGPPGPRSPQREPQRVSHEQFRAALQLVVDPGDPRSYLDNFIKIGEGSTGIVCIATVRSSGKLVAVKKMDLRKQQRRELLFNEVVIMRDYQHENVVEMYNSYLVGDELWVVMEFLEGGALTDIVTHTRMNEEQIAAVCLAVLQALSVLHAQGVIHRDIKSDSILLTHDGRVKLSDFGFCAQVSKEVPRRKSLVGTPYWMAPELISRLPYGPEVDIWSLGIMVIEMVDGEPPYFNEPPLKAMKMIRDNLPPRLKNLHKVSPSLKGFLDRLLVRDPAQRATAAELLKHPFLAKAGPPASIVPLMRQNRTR

Consider `CO[C@@H]1[C@H](N(C)C(=O)CCC(=O)NCCC(=O)NCCC(=O)NCCC(N)=O)C[C@H]2O[C@]1(C)n1c3ccccc3c3c4c(c5c6ccccc6n2c5c31)C(=O)NC4`, for which the figures for the Activity in experiment [1] and in [2] were 73% and 2.6%, respectively. The Selectivity ratio in experiment [3] was found to be 31; in experiment [4] it was 3.
For `CO[C@@H]1[C@H](N(C)C(=O)CCC(=O)NCCC(=O)NCCC(=O)NCCC(=O)NCCC(=O)NCCC(=O)NCCC(=O)NCCC(=O)N[C@H]2CSSC[C@@H](C(=O)NCC(N)=O)NC(=O)CNC(=O)[C@H](Cc3ccccc3)NC(=O)[C@H](C(C)C)NC(=O)[C@H](CCCNC(=N)N)NC(=O)[C@H](Cc3ccccc3)NC(=O)[C@H](C(C)C)NC2=O)C[C@H]2O[C@]1(C)n1c3ccccc3c3c4c(c5c6ccccc6n2c5c31)C(=O)NC4` ({Staurosporine-Suc-βAla-βAla-βAla-βAla-βAla-βAla-βAla}-CVFRVFGCG-NH2; disulfide 1-8), the Activity in experiment [5] amounted to 100%; in experiment [6], 40%; in experiment [7] it was 100%; in [8], 100%; in [9], 19%; in experiment [10] it was 60%. In [11], the Activity stood at 100%.
As for `CO[C@@H]1[C@H](N(C)C(=O)CCC(=O)NCCC(=O)NCCC(=O)NCCC(=O)NCCC(=O)NCCC(=O)NCCC(=O)NCCC(=O)N[C@H]2CNC(=O)C[C@@H](C(N)=O)NC(=O)CNC(=O)[C@H](Cc3ccccc3)NC(=O)[C@H](C(C)C)NC(=O)[C@H](CCCNC(=N)N)NC(=O)[C@H](Cc3ccccc3)NC(=O)[C@H](C(C)C)NC2=O)C[C@H]2O[C@]1(C)n1c3ccccc3c3c4c(c5c6ccccc6n2c5c31)C(=O)NC4` ({Staurosporine-Suc-βAla-βAla-βAla-βAla-βAla-βAla-βAla}-[Dap]VFRVFGD-NH2; lactam 1-8), in experiment [12], the Activity amounted to 91%.
